# Data taken from ChEMBL document CHEMBL4118150, “2-Methylacrylamide as a bioisoster of thiourea group for 1,3-dibenzylthioureido TRPV1 receptor antagonists” (Bioorg Med Chem Lett, 2018).
# Target: T1, Transient receptor potential cation channel subfamily V member 1 (Rattus norvegicus, UniProt O35433)
# Assay: Antagonist activity at TRPV1 in neonatal rat DRG neurons assessed as inhibition of capsaicin-induced intracellular calcium after 10 mins in presence of 45Ca2+ by Beckman CP scintillation counting method
# Type: cell-based
# In short: (§1)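 45Ca2+ uptake in cultured spinal sensory neurons from neonatal rat. Antagonist mode: derivatives were tested against 0.5 μM capsaicin, and IC50 is the concentration that cuts the capsaicin response by 50%. Agonist mode: EC50 is the concentration giving 50% of the maximal response. Values were estimated from at least 3 replicates at each concentration.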
# T1 sequence (O35433 whole entry): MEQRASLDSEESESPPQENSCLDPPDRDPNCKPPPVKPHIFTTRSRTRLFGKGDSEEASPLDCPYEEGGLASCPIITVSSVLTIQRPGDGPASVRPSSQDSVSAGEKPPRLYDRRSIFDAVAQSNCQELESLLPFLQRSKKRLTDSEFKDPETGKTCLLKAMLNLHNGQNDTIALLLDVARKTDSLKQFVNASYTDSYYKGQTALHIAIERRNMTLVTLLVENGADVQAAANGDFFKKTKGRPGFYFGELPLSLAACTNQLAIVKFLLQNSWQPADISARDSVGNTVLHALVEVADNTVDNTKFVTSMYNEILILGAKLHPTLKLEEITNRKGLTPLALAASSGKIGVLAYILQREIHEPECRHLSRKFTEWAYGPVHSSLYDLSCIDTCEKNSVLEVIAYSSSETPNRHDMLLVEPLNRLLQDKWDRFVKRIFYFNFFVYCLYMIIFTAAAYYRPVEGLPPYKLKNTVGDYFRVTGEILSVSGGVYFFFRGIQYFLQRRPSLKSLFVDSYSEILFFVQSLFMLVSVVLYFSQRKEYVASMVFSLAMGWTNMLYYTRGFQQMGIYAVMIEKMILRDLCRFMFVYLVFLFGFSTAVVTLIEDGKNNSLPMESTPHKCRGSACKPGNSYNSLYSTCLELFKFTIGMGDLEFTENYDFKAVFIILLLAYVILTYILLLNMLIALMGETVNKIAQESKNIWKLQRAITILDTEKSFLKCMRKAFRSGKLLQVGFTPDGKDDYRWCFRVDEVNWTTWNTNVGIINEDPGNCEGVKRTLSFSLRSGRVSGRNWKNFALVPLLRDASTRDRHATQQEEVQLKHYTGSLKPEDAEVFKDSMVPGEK
row,IC50,SMILES
1,0.24 µM,C[C@@H](NC(=O)CCc1ccc(C(C)(C)C)cc1)c1ccc(NS(C)(=O)=O)cc1
2,0.16 µM,C[C@@H](NC(=O)/C=C/c1ccc(C(C)(C)C)cc1)c1ccc(NS(C)(=O)=O)cc1
3,5 µM,C[C@@H](NC(=S)/C=C/c1ccc(C(C)(C)C)cc1)c1ccc(NS(C)(=O)=O)cc1
4,0.27 µM,CC(Cc1ccc(C(C)(C)C)cc1)C(=O)N[C@H](C)c1ccc(NS(C)(=O)=O)cc1 (mixture of isomers)
5,0.68 µM,C[C@@H](NC(=O)NCc1ccc(C(C)(C)C)cc1)c1ccc(NS(C)(=O)=O)cc1
6,0.3 µM,C[C@@H](NC(=S)CCc1ccc(C(C)(C)C)cc1)c1ccc(NS(C)(=O)=O)cc1

# Target: Transient receptor potential cation channel subfamily V member 1 (Rattus norvegicus) (UniProt O35433)
# Sequence (O35433 whole entry): as above
# Assay: Potency index, ratio of IC50 for ATC-120 to IC50 for test compound for antagonist activity at TRPV1 in neonatal rat DRG neurons
row,Ratio IC50,SMILES
1,2,C=Cc1cc([C@@H](C)NC(=O)/C(C)=C/c2ccc(C(C)(C)C)cc2)ccc1NS(C)(=O)=O

# Target: T1, Transient receptor potential cation channel subfamily V member 1
# Assay: Agonist activity at TRPV1 in neonatal rat DRG neurons assessed as increase in calcium influx after 10 mins in presence of 45Ca2+ by Beckman CP scintillation counting method
# In short: as §1
row,SMILES,EC50
1,C[C@@H](NC(=S)NCc1ccc(C(C)(C)C)cc1)c1ccc(NS(C)(=O)=O)cc1,> 100 µM
2,C[C@@H](NC(=S)COc1ccc(C(C)(C)C)cc1)c1ccc(NS(C)(=O)=O)cc1,> 100 µM
3,C[C@@H](NC(=O)COc1ccc(C(C)(C)C)cc1)c1ccc(NS(C)(=O)=O)c(F)c1,> 100 µM
4,C[C@@H](NC(=O)C#Cc1ccc(C(C)(C)C)cc1)c1ccc(NS(C)(=O)=O)cc1,> 100 µM
5,C[C@@H](NC(=O)COc1ccc(C(C)(C)C)cc1)c1ccc(NS(C)(=O)=O)cc1,> 100 µM
6,C/C(=C\c1ccc(C(C)(C)C)cc1)C(=O)N[C@H](C)c1ccc(NS(C)(=O)=O)c(F)c1,> 100 µM

# Continued, values first:
row,EC50,SMILES
1,> 100 µM,C[C@@H](NC(=O)CCc1ccc(C(C)(C)C)cc1)c1ccc(NS(C)(=O)=O)cc1
2,> 100 µM,C/C(=C\c1ccc(C(C)(C)C)cc1)C(=O)N[C@H](C)c1ccc(NS(C)(=O)=O)cc1
3,> 100 µM,C[C@@H](N/C(COc1ccc(C(C)(C)C)cc1)=N/C#N)c1ccc(NS(C)(=O)=O)cc1
4,> 100 µM,C[C@@H](NC(=O)/C=C/c1ccc(C(C)(C)C)cc1)c1ccc(NS(C)(=O)=O)cc1
5,> 100 µM,C=Cc1cc([C@@H](C)NC(=O)/C(C)=C/c2ccc(C(C)(C)C)cc2)ccc1NS(C)(=O)=O
6,> 100 µM,C[C@@H](NC(=S)/C=C/c1ccc(C(C)(C)C)cc1)c1ccc(NS(C)(=O)=O)cc1
7,> 100 µM,CC(Cc1ccc(C(C)(C)C)cc1)C(=O)N[C@H](C)c1ccc(NS(C)(=O)=O)cc1 (mixture of isomers)
8,> 100 µM,C[C@@H](NC(=O)NCc1ccc(C(C)(C)C)cc1)c1ccc(NS(C)(=O)=O)cc1
9,> 100 µM,C[C@@H](NC(=S)CCc1ccc(C(C)(C)C)cc1)c1ccc(NS(C)(=O)=O)cc1
